Experimental data gathered from unrelated publications.
Compare with care: the assays were run in different laboratories. pIC50: −log10 of the molar value.

Cn1cc(C(=O)C(=O)NCCc2c[nH]c3ccccc23)c2ccccc21  pIC50 (C4-2; cell growth or viability; MTT): < 4.00
O=C(c1cc(Cc2n[nH]c(=O)c3ccccc23)ccc1F)N1CCN(C(=O)C2CC2)CC1  pIC50 (KATO III; colony formation): 5.61
O=C(O)c1cc(O)c2c(c1)C(=O)c1cccc(O)c1C2=O  pIC50 (HK-2; cell growth or viability; MTT; 24 h): 3.68
CC(C)(C)C1=CC(=NNc2ccc(C#N)cc2)C=C(C(C)(C)C)C1=O  pIC50 (human Fibroblast; cell growth or viability; resazurin; 24 h): < 4.00
C=C(C)C(=O)Nc1ccc(-c2c(-c3ccc(Oc4nccc(C)n4)c(F)c3)c3c(N)ncnc3n2C)cc1  pIC50 (RT-112; cell growth or viability; ATP luminescence; 96 h): 6.67
CCN(CC)CCCCNc1ncc2cc(-c3cc(OC)cc(OC)c3)c(NC(=O)NC(C)(C)C)nc2n1  pIC50 (RT-112; cell growth or viability; MTT; 5 days): 7.82
COc1cccc(Oc2ccccc2NC(=O)CNC(=O)c2cccc3ccccc23)c1  pIC50 (SK-N-DZ; cell growth or viability): 6.54
CCCCc1ccc2[nH]c(NC(=O)OC)nc2c1  pIC50 (HN-6; cell growth or viability; 72 h): 6.90
COc1nc(OCc2cccc(-c3ccccc3)c2C)ccc1CNCCNC(C)=O  pIC50 (HK-2; cell growth or viability; MTT): 5.72
Clc1ccc2c(c1)N=C(N1CCNCC1)c1ccccc1N2  pIC50 (HN-6; cell growth or viability; 72 h): < 4.70
Nc1ccn([C@@H]2O[C@H](CO)[C@@H](O)C2(F)F)c(=O)n1  pIC50 (Panc 02.03; cell growth or viability; MTT; 72 h): 6.42
CCN1C(=O)N(c2c(F)c(OC)cc(OC)c2F)Cc2cnc3[nH]c(CN4CCOCC4)cc3c21  pIC50 (KATO III; cell growth or viability; ATP luminescence; 96 h): 8.83
COc1cccc2c1C(=O)c1c(O)c3c(c(O)c1C2=O)C[C@@](O)(C(=O)CO)C[C@@H]3O[C@H]1C[C@H](N)[C@H](O)[C@H](C)O1  pIC50 (A2058; cell growth or viability; WST-1; 72 h): 7.40
C(=C\c1c[nH]c2ccccc12)/c1ccc2ccccc2n1  pIC50 (MDA-MB-468; cell growth or viability; MTT): 4.96
CCCCC/C=C\C/C=C\C/C=C\C/C=C\CCCC(=O)C(F)(F)F  pIC50 (MEL-JUSO; cell growth or viability; MTS; 72 h): 4.64
COc1cccc2c1C(=O)c1c(O)c3c(c(O)c1C2=O)C[C@@](O)(C(=O)CO)C[C@@H]3O[C@H]1C[C@H](N)[C@H](O)[C@H](C)O1  pIC50 (SGC-7901; cell growth or viability; MTT; 48 h): 6.89
NCCc1ccc(O)c(O)c1  pIC50 (HN-6; cell growth or viability; 72 h): < 4.70
O=C(CNC(=O)c1cccc2ccccc12)Nc1ccccc1Oc1ccccc1  pIC50 (SK-N-DZ; cell growth or viability): 6.63
CC(C)(C)C1=CC(=NNC(=O)c2cccnc2)C=C(C(C)(C)C)C1=O  pIC50 (human Fibroblast; cell growth or viability; resazurin; 24 h): < 4.00
COC(=O)CN=c1scc(-c2ccccc2)n1-c1ccccc1C  pIC50 (Panc 02.03; cell growth or viability; MTT; 72 h): < 4.00
COc1cc(Nc2nccc(-c3cnn4nc(OC)ccc34)n2)cc(C(F)(F)F)c1  pIC50 (RERF-LC-Ad2; cell growth or viability; ATP luminescence): 6.44
O=C1Nc2ccc(Cl)cc2[C@@](C#CC2CC2)(C(F)(F)F)O1  pIC50 (HN-6; cell growth or viability; 72 h): 4.73
COc1ccc(Oc2ccccc2NC(=O)CNC(=O)c2cccc3ccccc23)cc1  pIC50 (SK-N-DZ; cell growth or viability): 6.57
O=C1NCCc2[nH]c(-c3ccncc3)cc21  pIC50 (LOX IMVI; cell growth or viability): 5.45
Nc1ncnc2c1ncn2[C@@H]1O[C@H](CO)[C@@H](O)[C@@H]1O  pIC50 (HN-6; cell growth or viability; 72 h): < 4.70
COc1ccc2[nH]cc(S(C)(=O)=Nc3cc(OC)c(OC)c(OC)c3)c2c1 (centres unmarked)  pIC50 (C4-2; cell growth or viability; MTT; 48 h): < 4.40
CC(C)C(=O)SCCCCCCC(=O)Nc1nc(-c2ccccc2)cs1  pIC50 (HN-6; cell growth or viability; 72 h): 5.23
COc1ccc2[nH]cc(C(=O)C(=O)CCCc3c[nH]c4ccccc34)c2c1  pIC50 (C4-2; cell growth or viability; MTT): < 4.00
COc1cc2nc(N3CCN(C(=O)c4ccco4)[C@H]4CCCC[C@H]43)nc(N)c2cc1OC (racemic)  pIC50 (HN-6; cell growth or viability; 72 h): 4.81
COc1c(O)cc2c(c1O)C(=O)c1c(cc(C)c(O)c1OC)C2=O  pIC50 (HK-2; cell growth or viability; MTT; 24 h): < 3.30
Cc1c[nH]c(/C=C2\C(=O)Nc3ccccc32)c1CCC(=O)O  pIC50 (RT-112; cell growth or viability; MTT; 5 days): 5.22
COC(C)(C)CCC[C@](C)(O)[C@H]1CC[C@]2(C)[C@@H]1[C@H](O)C[C@@H]1[C@@]3(C)CC[C@H](O)C(C)(C)[C@@H]3CC[C@]12C  pIC50 (BEAS-2B; cell growth or viability; MTT; 72 h): 4.61
CC(C)C[C@H](NC(=O)[C@H](Cc1ccccc1)NC(=O)c1cnccn1)B(O)O  pIC50 (A2058; cell growth or viability; ATP luminescence): 7.89
CCN1CCN(c2ccc(Nc3cc(N(C)C(=O)Nc4c(Cl)c(OC)cc(OC)c4Cl)ncn3)cc2)CC1  pIC50 (RT-112; cell growth or viability; ATP luminescence; 96 h): 7.93
Nc1ccc(Cl)c[n+]1[Pt-2]([Cl])([Cl])[n+]1cc(Cl)ccc1N  pIC50 (BEAS-2B; cell growth or viability; MTT; 48 h): 5.20
O=C(O)c1cc(O)c2c(c1)C(=O)c1cccc(O[C@@H]3O[C@H](CO)[C@@H](O)[C@H](O)[C@H]3O)c1C2=O  pIC50 (HK-2; cell growth or viability; MTT; 24 h): < 3.30
CC(=O)CC(c1ccccc1)c1c(O)c2ccccc2oc1=O (centres unmarked)  pIC50 (HN-6; cell growth or viability; 72 h): < 4.70
O=C(O)CCCc1ccccc1  pIC50 (BCPAP; cell growth or viability; MTT; 72 h): < 4.30
